Rows were chosen to be rich in hits. Some 9.6% of all compounds tested hit in one or more screens of this group.
Ba/F3 V617F tox – reduced viability of JAK2V617F-dependent Ba/F3 cells, primary screen, JAK2V617F inhibitor project, cell-based, Ba/F3 EpoR-JAK2V617F, luminescence | ATP luminescence | inhibition, % at 5.6 µM | actives 1.1% (n = 220,000) | AID 1446, 2008;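 active = inhibition above the campaign mean plus 3 SD over all tested compounds, cut at about 24% in these data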;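 note: cytokine-independent growth of Ba/F3 cells driven by EpoR plus mutant JAK2; 0% = DMSO-treated cells and 100% = JAK inhibitor I control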
APP 5UTR inh – inhibitors of APP translation via 5'UTR reporter, primary screen, APP 5'UTR luciferase, SH-SY5Y cells; SH-SY5Y APP 5'UTR-luciferase reporter, luminescence; inhibition, % at 2 µM; actives 0.82% (n = 190,000);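 active = inhibition above a set limit, derived from the sample mean plus 3 SD, cut at about 45% in these data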
L major viab – Leishmania major promastigote growth inhibition, primary screen. Leishmania major promastigotes, resazurin fluorescence viability. inhibition, % at 10 µM. actives 9% (n = 200,000). AID 1063, 2008; in the data active = inhibition above about 50%;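 note: promastigotes grown with compound for 44 hours at 28 °C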
bCat nuc transl – modulators of beta-catenin nuclear translocation, primary screen, imaging, HeLa cells, immunofluorescence, high-content. nuclear translocation activity, % at 5 µM. actives 0.3% (n = 190,000);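 active = nuclear translocation activity above 50% at 5 µM, with a well cell count of 50 or more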;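 note: per-cell ratio of nuclear to cytoplasmic median beta-catenin stain intensity; plate controls were DMSO negative control for no effect and GSK-3 inhibitor IX positive control for full effect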
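Assay system: human HeLa cells, native beta-catenin; doses: 5 µM primary, 0.02–20 µM confirmation; incubation: compound treatment 24 h, 37°C, 5% CO2; technique: fluorescence imaging of beta-catenin antibody stain plus DAPI; measure: % activation, nuclear-to-cytoplasmic median beta-catenin signal ratio per cell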
BaF3 parental – parental Ba/F3 cell viability inhibition, counter-screen for JAK2V617F inhibitor project, murine pro-B, CellTiter-Glo luminescence; actives 1.1% (n = 220,000); CellTiter-Glo ATP luminescence; inhibition, % at 5.6 µM;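 active = inhibition above a per-campaign cutoff, the mean inhibition of all tested compounds plus 3 SD, cut at about 27% in these data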;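 note: 0% = DMSO wells and 100% = JAK Inhibitor I control wells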
MT stabilize HCS – microtubule stabilizers in HeLa cells, primary screen, imaging, high-content imaging. HeLa tubulin immunostaining HCS, 24 h; share of cells brighter than vehicle mean+2SD. % tubulin-high responders, % at 10 µM. actives 0.83% (n = 200,000). AID 2205, 2009;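 active = plate Z-score above 3 for both tubulin-high and condensed-nucleus cell shares, with cell loss under 80%, at 10 µM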;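 note: anti alpha tubulin signal scored within the nucleus-defined area of each cell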
* = called active by the depositor; . = not tested or not shown.

SMILES	Ba/F3 V617F tox	APP 5UTR inh	L major viab	bCat nuc transl	BaF3 parental	MT stabilize HCS
COc1cc2cc(CN(CCc3cccc(C)c3)C(=S)NCCCN(C)C)c(=O)[nH]c2cc1OC	0	4	52*	-2	3	2
O=C(OC1C2CCC1C1CN(CCc3ccccc3)CC12)c1ccccc1 (centres undefined)	-2	-8	51*	.	9	2
CC(C)(C)c1nnc(N/N=C/c2ccccc2)n(N)c1=O	-2	-8	-5	1	6	4
CCCCOC(=O)Cn1c(=O)c2c(nc(Br)n2Cc2ccccc2)n(C)c1=O	2	-3	4	-6	66*	2
Cc1cccc(N2CC(O)(c3cccs3)[N+]3=C2CCCCC3)c1 (centres undefined)	30*	1	37	2	52*	4
COc1cc(CN2CCN(C(C)C)C(CCO)C2)ccc1OCc1ccccc1 (centres undefined)	3	14	33	0	4	2
Cc1cc2nc(SCC(=O)N(C)C)c3c(c2cc1C)CCCC3	2	-9	93*	-4	8	3
COc1ccc2[nH]c(=O)c(CN(CC3CCCO3)C(=O)Nc3ccccc3OC)cc2c1 (centres undefined)	2	14	11	2	3	40*
CC(C)NCC(O)COc1ccc(Br)cc1 (centres undefined)	3	-12	3	1	7	3
C=CCc1ccccc1OCCCCN1CCCC1	-3	22	77*	-2	3	5
CCN(CC)C(=O)C(=O)N/N=C/c1ccc(C(=O)OC)cc1	-3	-17	27	0	4	3
Cc1ccc(-c2cc3c(n2-c2ccc(C(=O)O)cc2)CCCC3=O)cc1	-3	-9	-6	-2	4	1
NS(=O)(=O)c1ccc(CCNC(=O)Nc2ccc(Cl)c(Cl)c2)cc1	-2	.	76*	-1	-2	2
CC(C1CC1)N(Cc1ccccc1)C(=S)Nc1cccc(C(F)(F)F)c1 (centres undefined)	-3	-2	88*	.	2	4
Nc1cc2c3c(cccc3c1)C(=O)N(CCN1CCCC1)C2=O	97*	.	.	-1	83*	.
Cc1ccc(SCC(=O)NC(C)(C)C)cc1	2	-7	-6	0	3	2
COC(=O)c1ccsc1-n1cc(C#N)c(=O)n(C)c1=O	-4	10	-6	-1	1	2
COc1cccc(-c2nn(-c3ccccc3)cc2/C=C\C(=O)c2cccs2)c1	1	4	65*	.	6	1
CCCC1CCc2c(sc(NC(=O)OCC)c2C#N)C1 (centres undefined)	-5	16	-3	0	1	52*
COc1ccc(S(=O)(=O)Nc2cc(C)nn2-c2ccccc2)cc1	-2	.	-5	-1	4	2
Cc1cccc(CC(=O)N2CCC(N3CCC(C(=O)N4CCOCC4)CC3)CC2)c1	-4	-6	35	0	2	3
Cc1cc2c(N=O)c(NO)ccc2[nH]1	4	25	83*	-5	-1	4
Cc1ccc(C(O)c2nc3ccccc3n2C(C)C)cc1 (centres undefined)	-1	4	5	-1	6	1
CC1CC(C)CN(CCOCCSc2ccc(Cl)cc2)C1 (centres undefined)	-1	4	91*	1	5	4
Clc1cccc(-c2nc(NCc3cccnc3)c3ccccc3n2)c1	0	-10	86*	-1	-2	3
SMILES	Ba/F3 V617F tox	APP 5UTR inh	L major viab	bCat nuc transl	BaF3 parental	MT stabilize HCS
CC1CCN(C(=S)Nc2ccc(SC(F)F)cc2)CC1	0	-21	72*	0	7	4
CC(=O)Nc1ccc(S(=O)(=O)NCC(=O)NC(C)c2ccc(S(N)(=O)=O)cc2)cc1 (centres undefined)	-6	.	.	0	-2	.
CCN(CC)S(=O)(=O)c1cc(NS(=O)(=O)c2cccc(Cl)c2)ccc1C	-1	-21	65*	-2	8	2
Cc1ccc(NC(=O)C2CCN(c3cnccn3)CC2)cc1	4	-2	78*	0	-1	2
COc1ccc(CCNC(=O)c2nnn(-c3ccc4c(c3)OCCO4)c2N)cc1OC	3	-53	1	.	2	2
Cc1ccc(NS(=O)(=O)c2cc(C(=O)Nc3cccc(N(C)S(C)(=O)=O)c3)ccc2C)c(C)c1	5	-5	69*	.	4	5
CCOc1ccccc1C(=O)N1CCN(c2cccc(Cl)c2)CC1	89*	94*	6	69*	85*	15*
O=C(Nc1nnc(CSCc2ccc(F)cc2)s1)c1ccc([N+](=O)[O-])cc1	-3	-6	1	4	4	5
O=C(NC1CCCC1)C(c1ccncc1)N(Cc1ccccc1)C(=O)Cc1cccs1 (centres undefined)	-2	0	-3	2	0	2
O=C(c1ccc(COCC(F)(F)F)cc1)N1CCN(c2ccccn2)CC1	3	-20	-2	0	4	2
COc1ccc(C(=O)C2CCCN(Cc3ccc4nonc4c3)C2)cc1F (centres undefined)	-1	6	91*	-1	1	1
CCN(CC)CCCNC(=O)C1c2ccccc2C(=O)N(CCOC)C1c1ccc(F)cc1 (centres undefined)	2	-4	35	0	2	5
CCNC(=S)NNC(=O)c1cc(-c2ccc(OCC)cc2)nc2ccccc12	24*	-127	30	2	31*	3
Cc1c(NC(=O)C(C)N(c2ccccc2)S(C)(=O)=O)c(=O)n(-c2ccccc2)n1C (centres undefined)	-4	-6	-1	3	-2	5
COc1ccc(S(=O)CC(=O)Nc2ccc(Cl)cc2Cl)cc1 (centres undefined)	-1	4	-1	1	3	4
CNc1nc2c(C)cccn2c(=O)c1C=NCc1ccccc1	-2	-10	25	-3	5	2
CC1CC(C)CN(CC(C)(C)NS(=O)(=O)c2ccccc2)C1 (centres undefined)	3	-3	89*	-6	5	2
O=[N+]([O-])c1cccc(-c2csc(N/N=C/c3cccc(O)c3)n2)c1	-1	-52	98*	-1	2	3
N#CC1=C(N)OC2=C(CC/C2=C\c2ccc(F)cc2)C1c1ccc(F)cc1 (centres undefined)	-7	-6	100*	10	4	3
COc1ccccc1CNC(=O)C(Cc1c[nH]c2ccccc12)NC(=O)OCc1ccccc1 (centres undefined)	-4	2	99*	-2	2	3
O=C(NCCc1c[nH]c2ccccc12)C(=O)NCC(c1ccco1)N1CCN(c2ccccc2)CC1 (centres undefined)	-4	1	89*	-2	1	3

High-throughput results deposited in PubChem by several laboratories.
